Test results reported in ChEMBL document CHEMBL1137767, “2-(3-Aryl-2-propenoyl)-3-methylquinoxaline-1,4-dioxides: a novel cluster of tumor-specific cytotoxins which reverse multidrug resistance” (Bioorg Med Chem, 2009).
Activity calls are given as the source filed them. The calls are words filed in the database; no cut-off is given here.

What was measured:
[1] = target: T1, ATP-dependent translocase ABCB1 (Homo sapiens, UniProt P08183); assay: Reversal of P-glycoprotein-mediated multidrug resistance in human MDR1 gene transfected mouse L5178Y cells assessed as fluorescence activity ratio at 20 uM by rhodamine 123 accumulation assay; type: cell-based
How it was run: (§1)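 Murine L-5178Y lymphoma cells transfected with human MDR1 gene (P-gp-overexpressing), alongside parental cells, treated or untreated with compound; rhodamine 123 accumulation measured by fluorescence; FAR = ratio of fluorescence intensity in treated versus untreated cells, values above 1 taken as MDR reversal.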

HL-60 [2] = assay: Growth inhibition of human HL60 cells at 10 uM; type: functional, cell-based
How it was run: (§2)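 Human tumor cell line panel (59 lines across leukemia, melanoma, non-small cell lung, colon, CNS, ovarian, renal, prostate, breast) treated at a single 10 uM concentration; growth inhibition recorded per line.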

IGROV-1 = assay: Growth inhibition of human IGROV1 cells at 10 uM; type: functional, cell-based; how it was run: as §2
RPMI8266 = assay: Growth inhibition of human […] cells at 10 uM; type: functional, cell-based; how it was run: as §2
HSC-2 = assay: Cytotoxicity against human HSC2 cells after 48 hrs; type: functional; conditions: HSC-2, 48 h
UACC-62 = assay: Growth inhibition of human UACC62 cells at 10 uM; type: functional, cell-based; how it was run: as §2
NCI/ADR-RES = assay: Growth inhibition of human NCI/ADR-RES cells at 10 uM; type: functional, cell-based; how it was run: as §2
PC-3 = assay: Growth inhibition of human PC3 cells at 10 uM; type: functional, cell-based; how it was run: as §2
LOX IMVI = assay: Growth inhibition of human LOXIMVI cells at 10 uM; type: functional, cell-based; how it was run: as §2
MDA-MB-435 = assay: Growth inhibition of human MDA-MB-435 cells at 10 uM; type: functional, cell-based; how it was run: as §2
CAKI-1 = assay: Growth inhibition of human Caki1 cells at 10 uM; type: functional, cell-based; how it was run: as §2
HSC-4 = assay: Cytotoxicity against human HSC4 cells after 48 hrs; type: functional; conditions: HSC-4, 48 h
[3] = Cytotoxicity against human HPLF cells after 48 hrs; type: cell-based
OVCAR-4 = assay: Growth inhibition of human OVCAR4 cells at 10 uM; type: functional, cell-based; how it was run: as §2
[4] = Cytotoxicity against human HGF cells after 48 hrs; type: cell-based
RXF 393 = assay: Growth inhibition of human RXF393 cells at 10 uM; type: functional, cell-based; how it was run: as §2
[5] = target: T1, ATP-dependent translocase ABCB1; assay: Reversal of P-glycoprotein-mediated multidrug resistance in human MDR1 gene transfected mouse L5178Y cells assessed as fluorescence activity ratio at 200 uM by rhodamine 123 accumulation assay; type: cell-based; how it was run: as §1
EKVX = assay: Growth inhibition of human EKVX cells at 10 uM; type: functional, cell-based; how it was run: as §2
UO-31 = assay: Growth inhibition of human UO31 cells at 10 uM; type: functional, cell-based; how it was run: as §2
NCI-H522 = assay: Growth inhibition of human NCI-H522 cells at 10 uM; type: functional, cell-based; how it was run: as §2
OVCAR-8 = assay: Growth inhibition of human OVCAR8 cells at 10 uM; type: functional, cell-based; how it was run: as §2
U-251 = assay: Growth inhibition of human U251 cells at 10 uM; type: functional, cell-based; how it was run: as §2
HCT-116 = assay: Growth inhibition of human HCT116 cells at 10 uM; type: functional, cell-based; how it was run: as §2
DU-145 = assay: Growth inhibition of human DU145 cells at 10 uM; type: functional, cell-based; how it was run: as §2
T47D = assay: Growth inhibition of human T47D cells at 10 uM; type: functional, cell-based; how it was run: as §2
MCF7 = assay: Growth inhibition of human MCF7 cells at 10 uM; type: functional, cell-based; how it was run: as §2
SF-295 = assay: Growth inhibition of human SF295 cells at 10 uM; type: functional, cell-based; how it was run: as §2
HCC 2998 = assay: Growth inhibition of human HCC2998 cells at 10 uM; type: functional, cell-based; how it was run: as §2
[6] = Cytotoxicity against human HPC cells after 48 hrs; type: cell-based
Hs-578T = assay: Growth inhibition of human Hs 578T cells at 10 uM; type: functional, cell-based; how it was run: as §2
K562 = assay: Growth inhibition of human K562 cells at 10 uM; type: functional, cell-based; how it was run: as §2
A549 = assay: Growth inhibition of human A549 cells at 10 uM; type: functional, cell-based; how it was run: as §2
[7] = Growth inhibition of human Molt4/C8 cells after 3 days; type: functional, cell-based; conditions: MOLT-4, 72 h
How it was run: (§3)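 Human CEM and Molt 4/C8 T-lymphocytes were grown for three days with or without serial dilutions of the compound. IC50 is the concentration that inhibits cell growth by 50%.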

NCI-H460 = assay: Growth inhibition of human NCI-H460 cells at 10 uM; type: functional, cell-based; how it was run: as §2
SNB-75 = assay: Growth inhibition of human SNB75 cells at 10 uM; type: functional, cell-based; how it was run: as §2
CCRF-CEM [8] = assay: Growth inhibition of human CEM cells after 3 days; type: functional, cell-based; conditions: 72 h; how it was run: as §3
A498 = assay: Growth inhibition of human A498 cells at 10 uM; type: functional, cell-based; how it was run: as §2
SW-620 = assay: Growth inhibition of human SW620 cells at 10 uM; type: functional, cell-based; how it was run: as §2
NCI-H23 = assay: Growth inhibition of human NCI-H23 cells at 10 uM; type: functional, cell-based; how it was run: as §2
OVCAR-3 = assay: Growth inhibition of human OVCAR-3 cells at 10 uM; type: functional, cell-based; how it was run: as §2
CCRF-CEM [9] = assay: Growth inhibition of human CCRF-CEM cells at 10 uM; type: functional, cell-based; how it was run: as §2
HSC-3 = assay: Cytotoxicity against human HSC3 cells after 48 hrs; type: functional; conditions: HSC-3, 48 h
HOP-92 = assay: Growth inhibition of human HOP92 cells at 10 uM; type: functional, cell-based; how it was run: as §2
MDA-MB-468 = assay: Growth inhibition of human MDA-MB-468 cells at 10 uM; type: functional, cell-based; how it was run: as §2
HL-60 [10] = assay: Cytotoxicity against human HL60 cells after 48 hrs; type: functional; conditions: HL-60, 48 h
M14 = assay: Growth inhibition of human M14 cells at 10 uM; type: functional, cell-based; how it was run: as §2
HCT-15 = assay: Growth inhibition of human HCT15 cells at 10 uM; type: functional, cell-based; how it was run: as §2

T1 sequence (P08183 whole entry): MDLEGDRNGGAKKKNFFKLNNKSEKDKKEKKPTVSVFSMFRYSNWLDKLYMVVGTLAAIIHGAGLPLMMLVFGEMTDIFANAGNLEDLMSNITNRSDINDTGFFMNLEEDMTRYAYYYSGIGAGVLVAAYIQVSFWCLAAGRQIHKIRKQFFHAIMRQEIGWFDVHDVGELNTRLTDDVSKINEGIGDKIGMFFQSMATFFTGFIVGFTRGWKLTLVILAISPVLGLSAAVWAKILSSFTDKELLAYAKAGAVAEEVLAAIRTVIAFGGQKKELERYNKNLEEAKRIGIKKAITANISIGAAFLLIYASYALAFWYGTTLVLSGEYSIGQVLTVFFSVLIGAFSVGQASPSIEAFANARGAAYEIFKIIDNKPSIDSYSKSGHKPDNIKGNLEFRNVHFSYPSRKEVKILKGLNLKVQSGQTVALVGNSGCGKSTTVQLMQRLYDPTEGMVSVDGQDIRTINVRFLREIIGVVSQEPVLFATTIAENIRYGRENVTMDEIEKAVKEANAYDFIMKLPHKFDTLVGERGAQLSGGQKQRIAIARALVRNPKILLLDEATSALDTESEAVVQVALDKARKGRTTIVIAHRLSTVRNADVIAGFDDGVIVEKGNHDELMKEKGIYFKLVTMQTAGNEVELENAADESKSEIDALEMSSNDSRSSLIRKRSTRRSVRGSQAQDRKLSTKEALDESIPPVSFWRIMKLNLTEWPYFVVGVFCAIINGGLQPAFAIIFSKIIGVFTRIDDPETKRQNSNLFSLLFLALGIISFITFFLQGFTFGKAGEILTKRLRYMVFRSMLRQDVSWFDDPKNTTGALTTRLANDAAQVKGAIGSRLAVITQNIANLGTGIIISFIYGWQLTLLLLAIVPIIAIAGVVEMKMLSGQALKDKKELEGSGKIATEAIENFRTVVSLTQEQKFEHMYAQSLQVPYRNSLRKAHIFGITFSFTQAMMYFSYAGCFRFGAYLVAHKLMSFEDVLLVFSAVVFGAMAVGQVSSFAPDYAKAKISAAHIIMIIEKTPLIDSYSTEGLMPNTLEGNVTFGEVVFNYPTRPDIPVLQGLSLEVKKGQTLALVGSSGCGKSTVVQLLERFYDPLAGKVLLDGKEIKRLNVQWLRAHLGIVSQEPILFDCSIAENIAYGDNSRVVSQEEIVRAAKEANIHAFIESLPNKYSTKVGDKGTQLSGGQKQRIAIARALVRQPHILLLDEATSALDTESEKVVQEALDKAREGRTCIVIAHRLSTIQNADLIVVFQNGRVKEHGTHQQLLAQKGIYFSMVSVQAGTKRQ

## COc1ccc(/C=C/C(=O)c2c(C)[n+]([O-])c3ccccc3[n+]2[O-])cc1OC
[1]
  Ratio: 5.01
HL-60 [2]
  growth inhibition (GI): Active
IGROV-1
  growth inhibition (GI): Active
RPMI8266
  growth inhibition (GI): Active
HSC-2
  CC50: 25 µM
UACC-62
  growth inhibition (GI): Active
NCI/ADR-RES
  growth inhibition (GI): Active
PC-3
  growth inhibition (GI): Active
LOX IMVI
  growth inhibition (GI): Active
MDA-MB-435
  growth inhibition (GI): Active
CAKI-1
  growth inhibition (GI): Active
HSC-4
  CC50: 38 µM
[3]
  CC50 at 48 h: 156 µM
OVCAR-4
  growth inhibition (GI): Active
[4]
  CC50 at 48 h: 117 µM
RXF 393
  growth inhibition (GI): Active
[5]
  Ratio: 23
EKVX
  growth inhibition (GI): Active
UO-31
  growth inhibition (GI): Active
NCI-H522
  growth inhibition (GI): Active
OVCAR-8
  growth inhibition (GI): Active
U-251
  growth inhibition (GI): Active
HCT-116
  growth inhibition (GI): Active
DU-145
  growth inhibition (GI): Active
T47D
  growth inhibition (GI): Active
MCF7
  growth inhibition (GI): Active
SF-295
  growth inhibition (GI): Active
HCC 2998
  growth inhibition (GI): Active
[6]
  CC50 at 48 h: 142 µM
Hs-578T
  growth inhibition (GI): Active
K562
  growth inhibition (GI): Active
A549
  growth inhibition (GI): Active
[7]
  IC50: 18.5 µM
NCI-H460
  growth inhibition (GI): Active
SNB-75
  growth inhibition (GI): Active
CCRF-CEM [8]
  IC50: 19.2 µM
A498
  growth inhibition (GI): Active
SW-620
  growth inhibition (GI): Active
NCI-H23
  growth inhibition (GI): Active
OVCAR-3
  growth inhibition (GI): Active
CCRF-CEM [9]
  growth inhibition (GI): Active
HSC-3
  CC50: 31 µM
HOP-92
  growth inhibition (GI): Active
MDA-MB-468
  growth inhibition (GI): Active
HL-60 [10]
  CC50: 14 µM
M14
  growth inhibition (GI): Active
HCT-15
  growth inhibition (GI): Active
